Measurements taken from article PMC5969509 (Chemical Science, 2018).
Where two headings read alike, the source gives them in different places. Positions of bridges follow the written chain, without caps; N, C: chain ends. Non-standard residues stand in square brackets, D forms with d. Residues, ends and D or L forms follow the SMILES beside them.

Assays:
tPHD2 = tPHD2 (Homo sapiens, UniProt Q9GZT9); experiment: Biolayer interferometry, tPHD2 immobilised via N-terminal His-tag; assay type: binding; conditions: BLI; tPHD2 denatured chemically or thermally
[1] = target: tPHD2HisBio (catalytic domain of PHD2, residues 181-426) (Homo sapiens, UniProt Q9GZT9); experiment: Biolayer interferometry, tPHD2HisBio immobilised via C-terminal biotin; assay type: binding
Method in brief: (§1)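 Recombinant protein (tPHD2HisBio or KDM4A) was expressed in E. coli BL21 (DE3) and loaded onto biosensors. Binding was measured by biolayer interferometry as cycles of association and dissociation across a dilution series of test peptide. A DMSO-only sensor included in each run was subtracted to correct for drift, and the traces were fitted globally.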

KDM4A = experiment: Biolayer interferometry, binding to KDM4A; design: species or system human; conditions: BLI, 3-fold dilution series
Method in brief: as §1

[2] = target: catalytic domain of PHD2 (residues 181–426, tPHD2) with N-terminal His-tag and C-terminal biotinylation (tPHD2_(HisBio)) (human) (UniProt Q9GZT9); experiment: BLI
[3] = target: catalytic domain of PHD2 (residues 181–426, tPHD2) with N-terminal His-tag and C-terminal biotinylation (tPHD2_(HisBio)) (human) (UniProt Q9GZT9); experiment: BLI; remark: listed apart in the source
PHD1 = experiment: 3CBt capture; assay type: binding, human; conditions: protein 10 µM, 3CBt 26 µM, Coomassie SDS-PAGE
PHD2 = experiment: 3CBt capture; assay type: binding, human
PHD3 = experiment: 3CBt capture; assay type: binding, human; conditions: 3CBt 26 µM
PHD2:HIF1-α complex = experiment: 3CBt capture of PHD:HIF1-α complex from RCC4 cell lysates; assay type: binding; conditions: RCC4 cells in hypoxia, 3CBt 52 µM, western blot

Chain of tPHD2HisBio (catalytic domain of PHD2, residues 181-426) (Q9GZT9 181-426): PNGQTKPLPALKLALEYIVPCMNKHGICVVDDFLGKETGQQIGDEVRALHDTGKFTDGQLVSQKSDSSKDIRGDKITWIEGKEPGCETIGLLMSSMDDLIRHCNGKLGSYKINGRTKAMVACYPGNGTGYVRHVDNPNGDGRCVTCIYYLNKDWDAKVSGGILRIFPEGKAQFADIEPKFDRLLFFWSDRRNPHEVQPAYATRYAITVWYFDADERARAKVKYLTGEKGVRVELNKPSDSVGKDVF
Chain of catalytic domain of PHD2 (residues 181–426, tPHD2) with N-terminal His-tag and C-terminal biotinylation (tPHD2_(HisBio)) (human) (Q9GZT9 181-426): as above
Chain of tPHD2 (Q9GZT9 181-426): as above

Q: What does the source list for CC(C)C[C@@H]1NC(=O)[C@H](Cc2c[nH]c3ccccc23)NC(=O)[C@H](C(C)C)NC(=O)[C@@H](Cc2ccc(O)cc2)NC(=O)CSC[C@@H](C(N)=O)NC(=O)[C@H]([C@@H](C)O)NC(=O)[C@H](CCCNC(=N)N)NC(=O)[C@H](CO)NC(=O)[C@H](CC(C)C)NC(=O)[C@H](C(C)C)NC(=O)[C@H](Cc2c[nH]c3ccccc23)NC(=O)[C@H]([C@@H](C)O)NC(=O)[C@H](CC(=O)O)NC(=O)[C@H]([C@@H](C)O)NC1=O [3C] ({CH2CO}-[dY]VWLTDTWVLSRTC-NH2; thioether N-14)?
A: binding to denatured tPHD2 (tPHD2): abolished; Kd [1]: 0.00027 µM; dissociative half-life t1/2 ([1]; BLI, C-terminal biotin immobilisation): 1.13 h; binding to KDM4A (KDM4A): almost no detectable binding

Q: For “C-terminal oxygen dependent domain (CODD), a fragment peptide of HIF1-α”, which Kd [2] is on record?
A: 5.2 µM

Q: What about the Kd [3] of the same compound?
A: 6.3 µM

Q: “DYVWL T DT W VL SRTCGSGSGSZ (sidechain bridge or staple) [3CBt]” was tested. Which “capture of recombinant full length PHD1” value (PHD1) did it give?
A: able to capture

Q: And the “capture of endogenous PHD2 from Hep3B cell lysates” value (PHD2; hypoxic (1% O2) Hep3B cells, western blot, 3CBt 13 µM)?
A: could be captured

Q: What about the “recovery of recombinant full-length PHD2” value (PHD2; protein 10 µM, 3CBt 26 µM, Coomassie SDS-PAGE) of the same compound?
A: recovered in a 3CBt-dependent manner

Q: And the “recovery of isolated recombinant tPHD2” value (PHD2; streptavidin magnetic beads, Coomassie SDS-PAGE, tPHD2 100 nM, 3CBt 520 nM)?
A: High levels of tPHD2 recovery

Q: And the “capture of endogenous PHD3 from Hep3B cell lysates” value (PHD3; hypoxic conditions, western blot)?
A: able to affinity purify

Q: What about the “capture of recombinant full length PHD3” value (PHD3; protein 10 µM, Coomassie SDS-PAGE) of the same compound?
A: able to capture

Q: What about the “co-purification of HIF1-α and PHDs at endogenous levels” value (PHD2:HIF1-α complex) of the same compound?
A: could co-purify HIF1-α and PHDs at endogenous levels
